Compound activity deposited in PubChem BioAssay by several laboratories.
Only some compounds are listed: those with a hit (about 2.9% of all), similar ones and a draw of the others.
MT stabilizer = microtubule stabilizers in HeLa cells. HeLa tubulin immunostaining HCS, 24 h; share of cells brighter than vehicle mean+2SD. % tubulin-high responders, % at 10 µM. actives 0.83% (n = 200,000). AID 2205;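 active = plate Z-score above 3 for both tubulin-high and condensed-nucleus cell shares, with cell loss under 80%, at 10 µM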;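 also: anti alpha tubulin signal scored within the nucleus-defined area of each cell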
Wee1 degr inh = inhibitors of human Wee1 degradation; HeLa Luc-Wee1K328M stability, luciferase luminescence; 100% = proteasome inhibitor MG132 effect; reporter increase, % at 5 µM; actives 1.2% (n = 220,000); AID 1321;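 active = activation above the mean of all tested compounds plus 3 SD, set per screening run, cut at about 8.8% in these data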;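 also: cells exposed to compound for 20 h before luminescence read; 0% = DMSO alone and 100% = MG132 at 30 µM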
Target sequence (P30291 whole entry K328M): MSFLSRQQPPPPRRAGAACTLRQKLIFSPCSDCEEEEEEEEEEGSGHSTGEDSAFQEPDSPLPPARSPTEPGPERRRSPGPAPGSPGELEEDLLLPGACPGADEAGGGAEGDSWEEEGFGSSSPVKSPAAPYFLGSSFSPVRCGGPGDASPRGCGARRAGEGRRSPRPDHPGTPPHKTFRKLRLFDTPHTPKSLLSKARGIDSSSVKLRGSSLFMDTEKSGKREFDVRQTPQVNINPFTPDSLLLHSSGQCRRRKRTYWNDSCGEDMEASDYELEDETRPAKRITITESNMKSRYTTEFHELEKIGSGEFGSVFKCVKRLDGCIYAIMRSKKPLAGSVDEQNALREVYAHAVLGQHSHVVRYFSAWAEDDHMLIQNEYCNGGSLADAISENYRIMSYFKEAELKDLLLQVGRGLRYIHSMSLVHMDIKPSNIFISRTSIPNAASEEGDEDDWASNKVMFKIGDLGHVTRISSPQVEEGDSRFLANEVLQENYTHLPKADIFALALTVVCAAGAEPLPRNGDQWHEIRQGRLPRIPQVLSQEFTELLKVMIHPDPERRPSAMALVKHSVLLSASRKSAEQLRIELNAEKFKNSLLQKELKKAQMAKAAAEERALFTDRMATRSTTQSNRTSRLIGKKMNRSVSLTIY
bCat nuc transl = beta-catenin nuclear translocation modulation. actives 0.3% (n = 190,000). HeLa beta-catenin nuclear translocation, immunofluorescence imaging. nuclear translocation activity, % at 5 µM;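 active = nuclear translocation activity above 50% at 5 µM, with a well cell count of 50 or more; inconclusive = wells under 50 cells across six images, flagged as toxic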;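 also: per-cell ratio of nuclear to cytoplasmic median beta-catenin stain intensity; plate controls were DMSO negative control for no effect and GSK-3 inhibitor IX positive control for full effect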
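Test system: human HeLa cell line; Doses: 5 µM primary, 0.02–20 µM confirmation; Incubation: 24 h compound exposure, 37°C; Detection: beta-catenin immunofluorescence imaging with DAPI; Read-out: beta-catenin nuclear/cytoplasmic ratio, % activation.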
Insulin prom up = MIN6 insulin promoter up-regulation; MIN6 insulin promoter-GFP reporter, high-content imaging; hits give high values; z-score at 5 µM; actives 0.3% (n = 190,000); AID 1625;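 active = z-score above 3 at 5 µM with at least 500 cells counted in the well; inconclusive = wells under 500 cells, flagged as cytotoxic or low count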
Autophagy HCS = modulators of autophagy | MEF GFP-LC3 puncta imaging; test concentration mostly 10 µM | calls only at 10 µM (by protocol) | actives 0.98% (n = 190,000);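 active = percentage of spot-positive cells more than 3 SD above its plate mean, without a fluorescence outlier flag or 80% toxicity; inconclusive = no clear call, values can overlap the other calls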;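 also: spot-positive cell cutoff set from DMSO-treated cells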
The depositor's hits bear a star; i = inactive; ? = inconclusive; · = no result shown; + = active, no number.

SMILES | MT stabilizer | Wee1 degr inh | bCat nuc transl | Insulin prom up | Autophagy HCS
Cn1cccc1-c1nc2ccc(NC(=O)c3ccccc3)cc2[nH]1 | 3 | 10* | · | -0.74 | i
CCC1=Nc2cc(C(=O)NCc3ccco3)ccc2Sc2ccc(C)cc21 | 4 | 2 | 74* | -0.71 | i
CCN(CC)CCCNC(=O)c1cc2c(-c3ccc(Cl)cc3)nn(C)c2s1 | 4 | -1 | · | 0.22 | +
CCOC(=O)N1CCc2c(sc3c2C(=O)NC(c2ccccc2)N3)C1 (stereo not given) | 22* | 2 | 134* | 0.16 | i
O=C1NC(=Nc2ccccc2)S/C1=C\C=C\c1ccco1 | 17* | 0 | 4 | -0.24 | i
Cc1cc(NC(=O)CSc2nnc(-c3ccco3)o2)no1 | 2 | 2 | 0 | 0.95 | i
COc1ccc(-c2cn3cc(C)ccc3n2)cc1OC | 3 | 10* | · | 0.03 | i
COc1cccc(-c2nn(C)c3sc(C(=O)N4CCN(c5ccccn5)CC4)cc23)c1 | 13* | 8 | 0 | -10 | i
C=CCN(C(=O)CSc1nc2c(sc3ccccc32)c(=O)n1CCN(CC)CC)c1ccccc1 | 2 | 2 | -1 | · | i
CC(=O)Nc1cc(C(=O)N2CCc3ccccc3C2)ccc1Sc1ccc(Cl)cc1 | 2 | 9.6* | 1 | -0.2 | i
COc1ccc(C[C@H]2CN3C(=NC[C@@H]3Cc3ccccc3)N2CCNC(=O)c2ccc(C)c(Br)c2)cc1 | 82 | 3 | 2 | -0.19 | +
COc1ccccc1-c1nn2c(C(F)(F)F)nnc2s1 | 14* | 2 | -3 | 0.3 | i
CCN(CC)S(=O)(=O)c1ccc(Cl)c(NC(=O)COC(=O)c2ccc(O)cc2)c1 | 3 | -2 | 0 | 0.21 | i
COc1cccc(C(=O)CN2C(=O)C(C)(C)Oc3ccc(C(=O)N4CCCCCC4)cc32)c1 | 3 | 0 | -5 | 3.6* | i
CCN(C(=O)CSc1nc2cc(C(=O)OC)ccc2c(=O)n1Cc1ccco1)c1cccc(C)c1 | 6 | 5 | -2 | 4.5* | i
Cc1cc(NC(=O)CCCn2nc([N+](=O)[O-])c(Cl)c2C)no1 | 2 | 5 | 4 | 0.7 | +
Cc1ccc(NC(=O)CSc2nc3ccccc3c(=O)n2CCCN2CCCCC2)cc1C | 2 | -3 | 2 | -1.1 | +
CC1CCC2(CC1)NC(=O)N(CC(=O)N1CCN(S(=O)(=O)c3ccccc3)CC1)C2=O (stereo not given) | 4 | 9.7* | -2 | -1.3 | i
CCN(CC)c1ccc(NC(=O)c2ccc3c(c2)c(C)c(C)n3C)cc1 | 14* | 3 | · | -0.27 | i
COc1c(F)c(F)c(C(=O)O)c(Nc2ccc(C)cc2C)c1F | 3 | -1 | -1 | 0.31 | i
O=C1S/C(=C/c2ccccc2F)C(=O)N1CCN=C1NS(=O)(=O)c2ccccc21 | 5 | -3 | -2 | 0.65 | i
CCC(=O)N/N=C/c1ccc(OS(=O)(=O)c2ccccc2)cc1 | 2 | 5 | -2 | 1.4 | i
CC(C)C(c1nnnn1C1CCCC1)N1CCOCC1 (stereo not given) | 3 | -2 | -2 | 3* | i
CCC(=O)Nc1cccc(NC(=S)NC(=O)c2ccccc2C)c1 | 3 | 6 | -1 | -1 | i
COCC(=O)Nc1ccc(C(=O)Nc2ccccc2Cl)cc1 | 1 | -1 | -2 | 0.16 | i
SMILES | MT stabilizer | Wee1 degr inh | bCat nuc transl | Insulin prom up | Autophagy HCS
O=C(O)c1cccc(N2C(=O)/C(=C/c3ccc(SCc4ccc(Cl)cc4)o3)SC2=S)c1 | 3 | 12* | -2 | 0.49 | i
Cc1ccc2nc(C(C)O)[nH]c2c1 (stereo not given) | 2 | 9.5* | 1 | 1.5 | i
COc1cc2nc(SCC(=O)NC3CC3)n(CCC3=CCCCC3)c(=O)c2cc1OC | 3 | 1 | · | · | i
CC1CCN(C(=O)CNS(=O)(=O)c2ccc(Br)s2)CC1 | 2 | 1 | 5 | 3.4* | i
CC1(C)Cc2c(ccc3ccccc23)C(c2cc3ccccc3oc2=O)=N1 | 1 | 1 | 2 | 4.2* | i
Cc1nc(NCc2ccco2)[nH]c(=O)c1CCC(C)C | 3 | 2 | · | -0.04 | i
Cc1cc(C)n(C(=O)/C(C#N)=N/Nc2cc(Cl)cc(Cl)c2)n1 | 2 | -2 | 4 | -0.8 | i
COc1ccc(OCC(=O)Nc2cccc3ncccc23)cc1 | 1 | -2 | -1 | -0.01 | i
Cc1ccsc1C1C(C#N)=C(N)OC2=C1C(=O)CCC2 (stereo not given) | 1 | -1 | 0 | · | +
COc1ccccc1CN(C)CC(=O)Nc1ccc(Cl)cc1F | 6 | -2 | -1 | -0.34 | i
O=C(CN1CCCC1)Nc1ccccc1Sc1ccc(Cl)cc1 | 2 | 0 | -1 | -0.11 | i
CCOC(=O)CN1C(=O)S/C(=C/c2cccc([N+](=O)[O-])c2O)C1=O | 2 | 10* | -2 | -0.19 | i
O=S(=O)(c1ccc(Oc2ccc(S(=O)(=O)N(CCO)CCO)cc2)cc1)N(CCO)CCO | 3 | 4 | -1 | 0.25 | i
Cc1sc2nc(SCC(=O)NCc3ccco3)n(C)c(=O)c2c1C | 2 | 0 | -4 | · | i
O=c1nc2s/c(=C\c3ccc(-c4ccccc4[N+](=O)[O-])o3)c(=O)n2nc1-c1ccccc1 | 3 | -1 | 1 | 0.66 | i
O=C(c1cnn2c1NC(c1ccco1)CC2C(F)(F)F)N1CCN(c2cccc(Cl)c2)CC1 (stereo not given) | 45* | 0 | 44 | 0.55 | i
O=C(OCCN1C(=O)c2cccc3c(N4CCOCC4)ccc(c23)C1=O)c1ccc(Cl)cc1Cl | 16* | 3 | 80* | · | +
CN1CCc2c(sc3c2C(=O)NC(c2cn(Cc4ccccc4)c4ccccc24)N3)C1 (stereo not given) | 4 | -3 | 0 | -2.1 | +
CCn1c2ccccc2c2cc(CN3CCN(S(C)(=O)=O)CC3)ccc21 | 3 | 0 | 0 | -0.16 | i
COC(=O)C(NC(=O)CSc1nc(N)cc(=O)[nH]1)c1ccccc1 (stereo not given) | 1 | 3 | -1 | 0.21 | i
Brc1ccc2c(c1)C(c1cccnc1)=NNC(c1cccs1)=N2 | 18* | -2 | 18 | 2 | i
O=C(Nc1ccc(Cl)c(Cl)c1)c1cccc(S(=O)(=O)NCc2cccnc2)c1 | 5 | 1 | 0 | 0.08 | i
O=C(c1ccccc1)N1CCC(c2nc(-c3ccc(S(=O)(=O)N4CCOCC4)cc3)no2)CC1 | 2 | 0 | -1 | -2.2 | i
COc1cc(/C=C(\NC(=O)c2ccccc2)C(=O)N2CC3CC(C2)c2cccc(=O)n2C3)cc(OC)c1OC (stereo not given) | · | -1 | 0 | 0.02 | ·
CCc1ccc(NC(=O)C(C)OC(=O)c2ccc(N3CCCC3)c([N+](=O)[O-])c2)cc1 (stereo not given) | 5 | 2 | -1 | 0.17 | i
NC(=O)c1c(NC(=O)C2COc3ccccc3O2)sc2c1CCN(Cc1ccccc1)C2 (stereo not given) | 4 | 2 | 0 | -0.74 | +
O=C(NC1=NCCS1)c1sc2cc(F)ccc2c1Cl | 2 | -1 | 0 | 0.71 | i
